Published values gathered from unrelated publications.
pIC50: −log10 of the molar value.
PTPN1: Tyrosine-protein phosphatase non-receptor type 1 (PTPN1, Homo sapiens, UniProt P18031)
MAOA: Amine oxidase [flavin-containing] A (MAOA, Homo sapiens, UniProt P21397)
Acetylcholinesterase: Acetylcholinesterase (Bos taurus, UniProt P23795)
Integrin alpha-V/beta-3: Integrin alpha-V/beta-3 (Homo sapiens, UniProt P05106+P06756)
LDHA: L-lactate dehydrogenase A chain (LDHA, Homo sapiens, UniProt P00338)

Structure (SMILES)	target	test	conditions	pIC50
COc1cc(Nc2ncc(F)c(Nc3ccc4c(n3)NC(=O)C(C)(C)O4)n2)cc(OC)c1OC	Cathepsin S (CTSS, Homo sapiens, UniProt P25774)	enzyme activity, inhibitor	–	4.90
COc1ccc(N2CCN(C(c3cccs3)C(C)NC(=O)C(=O)NCc3ccco3)CC2)cc1 (centres unmarked)	PTPN1	enzyme activity, inhibitor, absorbance	pH 7	4.84
Nc1c(S(=O)(=O)O)cc(Nc2ccc(Nc3nc(Cl)nc(Nc4cccc(S(=O)(=O)O)c4)n3)c(S(=O)(=O)O)c2)c2c1C(=O)c1ccccc1C2=O	P2X purinoceptor 4 (P2RX4, Homo sapiens, UniProt Q99571)	calcium signal, antagonist	–	5.46
O=C1C[C@H](c2ccc(O)cc2)Oc2cc(O)ccc21	MAOA	enzyme activity, inhibitor	–	5.00
O=C(Nc1ccc([N+](=O)[O-])cc1[N+](=O)[O-])c1ccc2c(c1)OCO2	MAOA	enzyme activity, inhibitor	–	6.54
C[C@@H]1C/C=C/CCCCC(=O)Cc2cc(O)cc(O)c2C(=O)O1	Mitogen-activated protein kinase kinase kinase 7 (MAP3K7, Homo sapiens, UniProt O43318)	enzyme activity, inhibitor, ATP luminescence	–	< 5.00
CCOP(=O)(OCC)Oc1ccc2c(C)c(Cl)c(=O)oc2c1	Acetylcholinesterase	enzyme activity, inhibitor, Ellman	–	5.98
O=c1c2ccccc2[se]n1-c1ccccc1	Glutathione reductase, mitochondrial (GSR, Homo sapiens, UniProt P00390)	enzyme activity, inhibitor, absorbance	–	4.67
CNC(=O)C(Cc1ccc(C(F)(F)[P-](F)(F)(F)(F)F)cc1)NC(C)=O (centres unmarked)	PTPN1	enzyme activity, inhibitor	–	3.06
CCC(CC)CSc1ccccc1OC(=O)NC	Acetylcholinesterase	enzyme activity, inhibitor, Ellman	–	5.29
CC[C@H](C)[C@@H]([C@@H](CC(=O)N1CCC[C@H]1[C@H](OC)[C@@H](C)C(=O)N[C@H](C)[C@@H](O)c1ccccc1)OC)N(C)C(=O)[C@@H](NC(=O)[C@H](C(C)C)N(C)C(=O)CCc1cn(CCOCCOCCOCCOCC(=O)NCc2ccc(CN3C(=O)[C@H]4CC(=O)N[C@H](C(=O)O)CC(=O)NCC(=O)N[C@@H](CCCNC(=N)N)C(=O)NC[C@H]3C(=O)N4)cc2)nn1)C(C)C	Integrin alpha-V/beta-3	ligand displacement	–	7.84
O=c1cc(-c2ccc(O)c(O)c2)oc2cc(O[C@@H]3O[C@H](CO)[C@@H](O)[C@H](O)[C@H]3O[C@@H]3O[C@H](CO)[C@@H](O)[C@H](O)[C@H]3O)cc(O)c12	LDHA	enzyme activity, inhibitor	pH 7.4	3.79
CCCc1c(C2CCCCN2CCN2CCOCC2)[nH]c2cc(OC(F)(F)F)ccc12 (centres unmarked)	Plasma membrane ATPase 1 (PMA1, Saccharomyces cerevisiae, UniProt P05030)	ATPase activity, inhibitor	–	4.57
CC[n+]1c(-c2ccccc2)c2cc(N)ccc2c2ccc(N)cc21	Acetylcholinesterase	enzyme activity, inhibitor, Ellman	–	4.49
C#CCN(C)c1nc(NCCCCC2CCN(Cc3ccccc3)CC2)c(C#N)c(-c2ccccc2)c1C#N	MAOA	enzyme activity, inhibitor, fluorescence	–	4.94
CN(C)CCCN1c2ccccc2Sc2ccccc21	Histamine H2 receptor (HRH2, Homo sapiens, UniProt P25021)	ligand displacement, radioligand	–	6.96
NC(Cc1ccc(C(=O)[P-](F)(F)(F)(F)F)cc1)C(=O)O (centres unmarked)	PTPN1	enzyme activity, inhibitor	–	3.98
CNC(=O)Oc1ccccc1OC(C)C	Acetylcholinesterase	enzyme activity, inhibitor, Ellman	–	5.74
COc1c(O[C@@H]2O[C@H](CO)[C@@H](O)[C@H](O)[C@H]2O)cc2oc(-c3ccc(O)cc3)cc(=O)c2c1O	LDHA	enzyme activity, inhibitor	pH 7.4	3.68
CC[C@H](C)[C@@H]([C@@H](CC(=O)N1CCC[C@H]1[C@H](OC)[C@@H](C)C(=O)N[C@H](C)[C@@H](O)c1ccccc1)OC)N(C)C(=O)[C@@H](NC(=O)[C@H](C(C)C)N(C)C(=O)OCc1ccc(NC(=O)[C@H](C)NC(=O)[C@@H](NC(=O)CCc2cn(CCOCCOCCOCCOCC(=O)NCc3ccc(CN4C(=O)[C@H]5CC(=O)N[C@H](C(=O)O)CC(=O)NCC(=O)N[C@@H](CCCNC(=N)N)C(=O)NC[C@H]4C(=O)N5)cc3)nn2)C(C)C)cc1)C(C)C	Integrin alpha-V/beta-3	ligand displacement	–	7.44
